Usually IC50 stands for the concentration needed to halve the response being measured.

The structures appear in SMILES notation. Converted amounts (≈) assume the structure as drawn.

These results are taken from ChEMBL document CHEMBL1255453, “Affinity of ceftaroline and other beta-lactams for penicillin-binding proteins from Staphylococcus aureus and Streptococcus pneumoniae” (Antimicrob Agents Chemother, 2010).

The target in experiment [1] is T1, Penicillin-binding protein 1A (Streptococcus pneumoniae serotype 4 (strain ATCC BAA-334 / TIGR4), UniProt Q04707).
T1 sequence (Q04707 whole entry): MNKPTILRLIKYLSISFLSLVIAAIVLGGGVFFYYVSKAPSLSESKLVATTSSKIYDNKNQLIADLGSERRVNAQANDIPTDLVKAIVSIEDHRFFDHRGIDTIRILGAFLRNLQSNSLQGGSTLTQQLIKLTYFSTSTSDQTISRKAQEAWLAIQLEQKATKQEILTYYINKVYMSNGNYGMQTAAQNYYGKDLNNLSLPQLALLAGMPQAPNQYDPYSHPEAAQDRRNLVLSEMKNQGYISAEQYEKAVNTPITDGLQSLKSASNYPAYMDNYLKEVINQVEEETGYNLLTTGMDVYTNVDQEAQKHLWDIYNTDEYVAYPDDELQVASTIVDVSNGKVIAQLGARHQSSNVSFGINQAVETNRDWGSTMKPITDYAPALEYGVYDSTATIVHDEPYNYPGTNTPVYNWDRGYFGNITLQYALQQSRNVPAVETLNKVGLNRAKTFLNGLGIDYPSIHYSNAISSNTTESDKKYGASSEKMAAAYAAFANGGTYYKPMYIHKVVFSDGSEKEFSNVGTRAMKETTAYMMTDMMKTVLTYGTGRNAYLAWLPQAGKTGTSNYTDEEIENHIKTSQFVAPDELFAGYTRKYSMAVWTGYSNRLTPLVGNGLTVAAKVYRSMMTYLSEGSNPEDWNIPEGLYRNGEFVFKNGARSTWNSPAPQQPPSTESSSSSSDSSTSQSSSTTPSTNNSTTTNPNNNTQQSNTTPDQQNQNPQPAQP
Put plainly: Binding affinity to penicillin-resistant Streptococcus pneumoniae 24 PBP1A by competitive binding assay. The gist of the method:
(§1)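 Whole pneumococcal cells grown to OD600 0.3 in Todd-Hewitt broth with 0.5% yeast extract, resuspended in 50 mM NaPO4 pH 7.0. Cells (10^8–5 × 10^8 CFU/ml) incubated with β-lactam 10 min at 37°C, then Bocillin FL 10 μg/ml, 15 min at 37°C. SDS-PAGE, 520 nm fluorescence; IC50 = 50% inhibition of Bocillin FL binding; 2 experiments.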

Experiment [2] is described as follows: Binding affinity to penicillin-resistant Streptococcus pneumoniae 24 PBP1B by competitive binding assay. A digest of the protocol:
as §1

Experiment [3] is described as follows: Binding affinity to penicillin-resistant Streptococcus pneumoniae 3413 PBP1B by competitive binding assay. The gist of the method: (§2)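 Whole pneumococcal cells were grown to OD600 0.3 in Todd-Hewitt broth plus 0.5% yeast extract, then resuspended in 50 mM NaPO4, pH 7.0. Cells at 10^8 to 5 × 10^8 CFU/ml were exposed to β-lactam for 10 min at 37°C, alongside a reference without drug. They were then labeled with 10 μg/ml Bocillin FL for 15 min at 37°C. Proteins were resolved by SDS-PAGE and fluorescence read at 520 nm. IC50 was taken as 50% inhibition of Bocillin FL binding, from 2 experiments.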

Experiment [4] in a line: Binding affinity to penicillin-resistant Streptococcus pneumoniae 2527 PBP1B by competitive binding assay. The gist of the method:
as §2

The target of experiment [5] is T2, Penicillin-binding protein 2x (Streptococcus pneumoniae serotype 4 (strain ATCC BAA-334 / TIGR4), UniProt P14677).
T2 sequence (P14677 whole entry): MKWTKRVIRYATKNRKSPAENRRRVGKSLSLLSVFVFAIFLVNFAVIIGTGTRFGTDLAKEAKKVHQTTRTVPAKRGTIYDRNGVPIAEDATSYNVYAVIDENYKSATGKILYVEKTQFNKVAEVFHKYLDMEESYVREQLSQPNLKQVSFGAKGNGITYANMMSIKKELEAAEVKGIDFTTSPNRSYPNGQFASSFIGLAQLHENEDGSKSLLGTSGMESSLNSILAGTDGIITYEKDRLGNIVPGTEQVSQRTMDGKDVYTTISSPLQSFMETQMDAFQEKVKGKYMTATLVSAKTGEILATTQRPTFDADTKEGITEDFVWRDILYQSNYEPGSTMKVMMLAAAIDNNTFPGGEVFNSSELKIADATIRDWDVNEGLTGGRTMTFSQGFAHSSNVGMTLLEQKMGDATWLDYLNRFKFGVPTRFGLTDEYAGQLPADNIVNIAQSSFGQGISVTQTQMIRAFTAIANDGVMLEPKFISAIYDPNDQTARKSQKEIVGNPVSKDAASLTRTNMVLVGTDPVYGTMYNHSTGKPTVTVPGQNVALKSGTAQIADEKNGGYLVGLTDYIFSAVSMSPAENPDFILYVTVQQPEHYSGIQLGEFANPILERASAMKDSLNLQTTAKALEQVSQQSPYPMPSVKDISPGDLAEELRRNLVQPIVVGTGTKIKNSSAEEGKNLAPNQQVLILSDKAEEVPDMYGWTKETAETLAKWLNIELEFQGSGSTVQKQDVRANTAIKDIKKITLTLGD
Put plainly: Binding affinity to against penicillin-susceptible Streptococcus pneumoniae 1076 PBP2X by competitive binding assay. A digest of the protocol:
as §1

Experiment [6] in a line: Binding affinity to against penicillin-susceptible Streptococcus pneumoniae 1076 PBP2A by competitive binding assay. The gist of the method: as §1
Experiment [7] in a line: Binding affinity to penicillin-resistant Streptococcus pneumoniae 3413 PBP2A by competitive binding assay. A digest of the protocol:
as §2

The nature of experiment [8]: Binding affinity to penicillin-resistant Streptococcus pneumoniae 2527 PBP2A by competitive binding assay. A digest of the protocol: as §2
For experiment [9], the target named is T3, Penicillin-binding protein 2B (Streptococcus pneumoniae serotype 4 (strain ATCC BAA-334 / TIGR4), UniProt P0A3M5).
T3 sequence (P0A3M5 whole entry): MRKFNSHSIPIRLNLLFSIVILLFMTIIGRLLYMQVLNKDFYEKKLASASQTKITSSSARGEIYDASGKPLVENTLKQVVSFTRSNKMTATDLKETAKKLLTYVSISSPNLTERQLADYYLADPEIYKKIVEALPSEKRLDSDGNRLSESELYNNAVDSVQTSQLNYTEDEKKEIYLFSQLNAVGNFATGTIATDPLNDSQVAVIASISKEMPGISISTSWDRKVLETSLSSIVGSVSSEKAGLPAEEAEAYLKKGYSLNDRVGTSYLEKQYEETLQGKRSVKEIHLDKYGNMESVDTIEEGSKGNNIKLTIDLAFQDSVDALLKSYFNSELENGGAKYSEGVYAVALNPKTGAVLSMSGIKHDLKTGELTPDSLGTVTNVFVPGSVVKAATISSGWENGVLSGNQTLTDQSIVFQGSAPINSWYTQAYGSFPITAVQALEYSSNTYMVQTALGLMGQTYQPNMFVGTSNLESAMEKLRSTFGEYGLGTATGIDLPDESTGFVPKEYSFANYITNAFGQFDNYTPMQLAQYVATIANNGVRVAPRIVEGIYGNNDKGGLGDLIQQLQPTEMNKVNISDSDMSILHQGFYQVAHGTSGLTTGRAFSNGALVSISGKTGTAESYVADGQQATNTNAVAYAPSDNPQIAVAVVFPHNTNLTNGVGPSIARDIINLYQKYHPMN
Put plainly: Binding affinity to penicillin-resistant Streptococcus pneumoniae 24 PBP2B by competitive binding assay. A digest of the protocol:
as §2

Experiment [10] deals with T3, Penicillin-binding protein 2B. In words: Binding affinity to penicillin-resistant Streptococcus pneumoniae 2527 PBP2B by competitive binding assay. The gist of the method: as §2

In the case of `CO/N=C(\C(=O)N[C@@H]1C(=O)N2C(C(=O)O)=C(COC(C)=O)CS[C@H]12)c1csc(N)n1` [CEFOTAXIME], the IC50 in experiment [1] is 0.274 µM; in experiment [2], 8 µg/mL (≈ 17.6 µM); in experiment [3], 4 µg/mL (≈ 8.78 µM); in [4], 0.25 µg/mL (≈ 0.549 µM); in [5] it was 0.549 µM; in experiment [6], 0.25 µg/mL (≈ 0.549 µM). Further, the IC50 in experiment [7] is 0.25 µg/mL (≈ 0.549 µM); in experiment [8] it was 0.25 µg/mL (≈ 0.549 µM); in experiment [9] it was 35.1 µM; in experiment [10], 8.78 µM.

Turning to `CO/N=C(\C(=O)N[C@@H]1C(=O)N2C(C(=O)O)=C(CSc3nc(=O)c(O)nn3C)CS[C@H]12)c1csc(N)n1` [CEFTRIAXONE], the IC50 in experiment [1] is 0.451 µM; in [2] it was 1 µg/mL (≈ 1.8 µM); in [3], 4 µg/mL (≈ 7.21 µM); in [4] it was 0.125 µg/mL (≈ 0.225 µM); in experiment [5], 0.18 µM; in experiment [6] it was 0.25 µg/mL (≈ 0.451 µM). The IC50 in experiment [7] was 1 µg/mL (≈ 1.8 µM); in [8] it was 0.25 µg/mL (≈ 0.451 µM); in [9], 28.9 µM; in experiment [10] it was 7.21 µM.
